Measurements pooled from the literature.
Lines come from different studies, so protocols differ.
EGFR L858R: Epidermal growth factor receptor (EGFR, Homo sapiens, UniProt P00533, L858R)
EGFR del747-750/T751S: Epidermal growth factor receptor (EGFR, Homo sapiens, UniProt P00533, del747-750/T751S)
EGFR L858R/T790M: Epidermal growth factor receptor (EGFR, Homo sapiens, UniProt P00533, L858R/T790M)
EGFR: Epidermal growth factor receptor (EGFR, Homo sapiens, UniProt P00533)
EGFR del747-752/P753S: Epidermal growth factor receptor (EGFR, Homo sapiens, UniProt P00533, del747-752/P753S)
EGFR del752-759: Epidermal growth factor receptor (EGFR, Homo sapiens, UniProt P00533, del752-759)
EGFR del746-750: Epidermal growth factor receptor (EGFR, Homo sapiens, UniProt P00533, del746-750)
EGFR G719C: Epidermal growth factor receptor (EGFR, Homo sapiens, UniProt P00533, G719C)
EGFR L861Q: Epidermal growth factor receptor (EGFR, Homo sapiens, UniProt P00533, L861Q)

Structure (SMILES)	target	assay	setting	remaining binding [%]
C[C@@H](c1cccc(C#N)c1)n1cc(Cl)cc(C(N)=O)c1=N	EGFR L858R	cell-free assay, competition with immobilised ligand	1 µM	100
COc1cnc(Nc2cccc(S(N)(=O)=O)c2)nc1N1CCN(c2ccccc2)C(=O)C1	EGFR L858R	binding, competition with immobilised ligand	1 µM	100
O=C(NCCCN1CCOCC1)c1ccc(Nc2ncc(Cl)c(-c3ccc(Cl)s3)n2)cc1	EGFR del747-750/T751S	binding, competition with immobilised ligand	1 µM	100
CN1CCN(c2ccc(Nc3nccc(-c4cccc([N+](=O)[O-])c4)n3)cc2C(F)(F)F)CC1	EGFR L858R/T790M	binding	10 µM	29
Cc1cnn2ncc(-c3ccnc(N(C)C)n3)c2c1	EGFR	binding	1 µM	75
C[C@H](c1ccnc(Nc2nc3ccc(-c4cc(N(C)C)ncn4)cc3[nH]2)c1)N1CCN(C(=O)CC(F)(F)F)CC1	EGFR del747-752/P753S	cell-free assay, competition with immobilised ligand	0.1 µM	69
F[C@@H]1CCN(c2nccc(-c3cnn4ncccc34)n2)C1	EGFR del752-759	binding	1 µM	100
Nc1ncc2c(n1)-c1c([nH]c3ccc(C#CC4CC4)cc13)CCCC2	EGFR L858R	binding, competition with immobilised ligand	1 µM	100
O=C(c1ccc(Nc2nccc(-c3cc4ccccc4s3)n2)cc1)N1CCC(N2CCCC2)CC1	EGFR	binding, competition with immobilised ligand	1 µM	97
CNC(=O)[C@@H]1CC[C@@H](n2c(-c3ccc4cnccc4c3)nc3ccc(C(=O)NCc4cccc(C(N)=O)c4)cc32)C1	EGFR del746-750	binding, competition with immobilised ligand	1 µM	90
O=C(c1ccc(Nc2ncc(Cl)c(-c3cc4ccccc4s3)n2)cc1)N1CCC(N2CCCC2)CC1	EGFR G719C	binding, competition with immobilised ligand	1 µM	88
C[C@H]1CCN(c2nccc(-c3cnn4ncccc34)n2)C1	EGFR L861Q	binding	1 µM	81
Cc1noc([C@H]2C[C@@H](c3ccc(C(F)(F)F)cc3)CN(C(=O)N3CCS(=O)(=O)C3)C2)n1	EGFR del747-752/P753S	cell-free assay, competition with immobilised ligand	1 µM	78
O=C(c1ccc(Nc2ncc(Cl)c(-c3ccc(Cl)s3)n2)cc1)N1CCC(N2CCCC2)CC1	EGFR del746-750	binding, competition with immobilised ligand	1 µM	90
CN(C)c1ncc(F)c(-c2cnn3ncccc23)n1	EGFR G719C	binding	1 µM	86
Cc1cnc(Nc2ccc(C(=O)N3CCC(N4CCCC4)CC3)cc2)nc1-c1cc2ccccc2s1	EGFR del747-752/P753S	binding, competition with immobilised ligand	1 µM	100

Structure (SMILES)	target	assay	setting	remaining binding [%]
CN(CCCC(F)(F)F)c1nccc(-c2cnn3ncccc23)n1	EGFR G719C	binding	1 µM	100
CO[C@@H](C)c1c(Nc2ccc([C@@H](N(C)C(=O)C3CCS(=O)(=O)CC3)C(F)(F)F)cc2)cnc2cc(Cl)nn12	Epidermal growth factor receptor (EGFR, Homo sapiens, UniProt P00533, G719S)	cell-free assay, competition with immobilised ligand	1 µM	96
COc1ccnn2ncc(-c3ccnc(N(C)C)n3)c12	EGFR del746-750	binding	1 µM	97
CC(=O)C1=C(C)N(c2cccc(C(F)(F)F)c2)C(=O)N[C@@H]1c1ccc(C#N)nc1	EGFR G719C	cell-free assay, competition with immobilised ligand	1 µM	100
CN(C)c1nccc(-c2cnn3ncccc23)n1	EGFR G719C	binding	1 µM	100
O=C(NCCCN1CCOCC1)c1ccc(Nc2nccc(-c3cc4ccccc4s3)n2)cc1	EGFR del752-759	binding, competition with immobilised ligand	1 µM	100
CN1CCN(c2ccc(Nc3nccc(-c4ccccc4)n3)cc2C(F)(F)F)CC1	EGFR del746-750	binding	10 µM	56
COc1cnc(Nc2cccc(S(N)(=O)=O)c2)nc1N1CCN(c2ccccc2)CC1	EGFR	binding, competition with immobilised ligand	1 µM	100
O=C(NCC1CCOCC1)c1n[nH]cc1NC(=O)c1c(F)cccc1F	EGFR del746-750	binding, competition with immobilised ligand	1 µM	100
Nc1cnc(N2CCc3cc(S(=O)(=O)Nc4c(F)cc(Cl)cc4F)cc(N4CCCC4=O)c32)nc1	EGFR L858R	cell-free assay, competition with immobilised ligand	1 µM	85
O=C(Nc1c[nH]nc1C(=O)NC1CCNCC1)c1cc(F)cc(F)c1	Epidermal growth factor receptor (EGFR, Homo sapiens, UniProt P00533, T790M)	binding, competition with immobilised ligand	1 µM	100
O=C(O)[C@H]1[C@H](Cn2nnc3ccccc3c2=O)CC[C@@H]1C(=O)c1ccc(OCCC2CCOCC2)cc1	EGFR del747-750/T751S	cell-free assay, competition with immobilised ligand	1 µM	65
CCN1CCN(Cc2ccc(C(=O)Nc3ccc(C)c(Oc4ccc5c(c4)CC(=O)N5)c3)cc2C(F)(F)F)CC1	EGFR del747-752/P753S	binding, competition with immobilised ligand	1 µM	100
Cc1c(C(=O)O)cc(-c2ccc(C3CCNCC3)cc2)c2ccc(-c3ccc(C(F)(F)F)cc3)cc12	EGFR L861Q	cell-free assay, competition with immobilised ligand	1 µM	100
c1cncc(-c2cccc(Nc3nccc(NC4CCCCC4)n3)c2)c1	EGFR L858R/T790M	binding, competition with immobilised ligand	10 µM	29
